SMILES strings stand for the structures. pEC50: −log10 of the molar value.

Data on five molecules can be found in ChEMBL document CHEMBL1156009, “Eleven amino acid glucagon-like peptide-1 receptor agonists with antidiabetic activity” (J Med Chem, 2009).

The assay has as its target Glucagon-like peptide 1 receptor (Homo sapiens, UniProt P43220). Nature of the assay: Agonist activity at human GLP1R expressed in CHO cells assessed as stimulation of intracellular [3H]cAMP accumulation after 30 mins by scintillation proximity assay. The assay is classed as functional, cell-based. The essentials: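 CHO cells stably expressing human or mouse GLP-1R, grown in F-12 with 10% FBS plus Geneticin (0.4 mg/mL human, 1 mg/mL mouse), plated 2×10^4/well overnight. Half-log dilutions made in DMSO, then in DPBS with 0.1 mM IBMX and 0.05% BSA (final 1% DMSO). Cells exposed 30 min. cAMP read by SPA and converted to pmol via standard curve. Duplicates, at least three separate runs.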

Sequence of Glucagon-like peptide 1 receptor (P43220 whole entry): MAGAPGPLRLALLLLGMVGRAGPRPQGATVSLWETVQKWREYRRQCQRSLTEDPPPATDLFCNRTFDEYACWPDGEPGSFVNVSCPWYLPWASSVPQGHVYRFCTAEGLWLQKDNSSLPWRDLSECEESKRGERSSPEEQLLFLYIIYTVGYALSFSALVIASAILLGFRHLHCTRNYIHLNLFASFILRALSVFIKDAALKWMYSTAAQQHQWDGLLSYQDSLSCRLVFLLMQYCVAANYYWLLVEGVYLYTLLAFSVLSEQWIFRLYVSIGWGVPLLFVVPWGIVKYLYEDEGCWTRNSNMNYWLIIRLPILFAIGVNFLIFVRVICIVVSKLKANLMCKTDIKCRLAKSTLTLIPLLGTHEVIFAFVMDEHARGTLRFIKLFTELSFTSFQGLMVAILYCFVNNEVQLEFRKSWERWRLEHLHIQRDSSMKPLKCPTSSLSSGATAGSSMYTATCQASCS

Regarding `CCc1cc(OC)ccc1-c1ccc(C[C@H](NC(=O)[C@H](CC(=O)O)NC(=O)[C@H](CO)NC(=O)[C@@H](NC(=O)[C@H](Cc2ccccc2)NC(=O)[C@@H](NC(=O)CNC(=O)[C@H](CCC(=O)O)NC(=O)[C@H](C)NC(=O)[C@@H](N)Cc2cnc[nH]2)[C@@H](C)O)[C@@H](C)O)C(=O)N[C@@H](Cc2ccc(-c3ccccc3C)cc2)C(N)=O)cc1`, the pEC50 is 8.15.
`Cc1ccc(-c2ccc(C[C@H](NC(=O)[C@H](Cc3ccc(-c4ccccc4C)cc3)NC(=O)[C@H](CC(=O)O)NC(=O)[C@H](CO)NC(=O)[C@@H](NC(=O)[C@H](Cc3ccccc3)NC(=O)[C@@H](NC(=O)CNC(=O)[C@H](CCC(=O)O)NC(=O)[C@H](C)NC(=O)[C@@H](N)Cc3cnc[nH]3)[C@@H](C)O)[C@@H](C)O)C(N)=O)cc2)cc1`: the pEC50 is 7.02.
For `CCc1ccccc1-c1ccc(C[C@H](NC(=O)[C@H](CC(=O)O)NC(=O)[C@H](CO)NC(=O)[C@@H](NC(=O)[C@H](Cc2ccccc2)NC(=O)[C@@H](NC(=O)CNC(=O)[C@H](CCC(=O)O)NC(=O)[C@H](C)NC(=O)[C@@H](N)Cc2cnc[nH]2)[C@@H](C)O)[C@@H](C)O)C(=O)N[C@@H](Cc2ccc(-c3ccccc3)cc2)C(N)=O)cc1` the value was 7.57; for `CCc1ccccc1-c1ccc(C[C@H](NC(=O)[C@H](CC(=O)O)NC(=O)[C@H](CO)NC(=O)[C@@H](NC(=O)[C@H](Cc2ccccc2)NC(=O)[C@@H](NC(=O)CNC(=O)[C@H](CCC(=O)O)NC(=O)[C@H](C)NC(=O)[C@@H](N)Cc2cnc[nH]2)[C@@H](C)O)[C@@H](C)O)C(=O)N[C@@H](Cc2ccc(-c3ccccc3C)cc2)C(N)=O)cc1`, 7.66; for `CCCc1ccccc1-c1ccc(C[C@H](NC(=O)[C@H](CC(=O)O)NC(=O)[C@H](CO)NC(=O)[C@@H](NC(=O)[C@H](Cc2ccccc2)NC(=O)[C@@H](NC(=O)CNC(=O)[C@H](CCC(=O)O)NC(=O)[C@H](C)NC(=O)[C@@H](N)Cc2cnc[nH]2)[C@@H](C)O)[C@@H](C)O)C(=O)N[C@@H](Cc2ccc(-c3ccccc3C)cc2)C(N)=O)cc1`, 7.03.
